Screening data from PubChem BioAssay.
Pyk2 oligo antag: blocks oligomerization of human Pyk2 in cells; 99,000 tested, 0.83% active; Q293 cells, Pyk2 FERM NanoBiT luminescence; hits give low values; z-score (the deposit names both 25 µM and 10 µM); AID 1347419;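 active means Z-score of -3 or lower, scaled per plate to the spread of control and sample wells; inactive means z-score above -3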;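 further: negative z-score means lost luminescence so less FERM oligomerization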
Target sequence (Q14289 whole entry, looked up): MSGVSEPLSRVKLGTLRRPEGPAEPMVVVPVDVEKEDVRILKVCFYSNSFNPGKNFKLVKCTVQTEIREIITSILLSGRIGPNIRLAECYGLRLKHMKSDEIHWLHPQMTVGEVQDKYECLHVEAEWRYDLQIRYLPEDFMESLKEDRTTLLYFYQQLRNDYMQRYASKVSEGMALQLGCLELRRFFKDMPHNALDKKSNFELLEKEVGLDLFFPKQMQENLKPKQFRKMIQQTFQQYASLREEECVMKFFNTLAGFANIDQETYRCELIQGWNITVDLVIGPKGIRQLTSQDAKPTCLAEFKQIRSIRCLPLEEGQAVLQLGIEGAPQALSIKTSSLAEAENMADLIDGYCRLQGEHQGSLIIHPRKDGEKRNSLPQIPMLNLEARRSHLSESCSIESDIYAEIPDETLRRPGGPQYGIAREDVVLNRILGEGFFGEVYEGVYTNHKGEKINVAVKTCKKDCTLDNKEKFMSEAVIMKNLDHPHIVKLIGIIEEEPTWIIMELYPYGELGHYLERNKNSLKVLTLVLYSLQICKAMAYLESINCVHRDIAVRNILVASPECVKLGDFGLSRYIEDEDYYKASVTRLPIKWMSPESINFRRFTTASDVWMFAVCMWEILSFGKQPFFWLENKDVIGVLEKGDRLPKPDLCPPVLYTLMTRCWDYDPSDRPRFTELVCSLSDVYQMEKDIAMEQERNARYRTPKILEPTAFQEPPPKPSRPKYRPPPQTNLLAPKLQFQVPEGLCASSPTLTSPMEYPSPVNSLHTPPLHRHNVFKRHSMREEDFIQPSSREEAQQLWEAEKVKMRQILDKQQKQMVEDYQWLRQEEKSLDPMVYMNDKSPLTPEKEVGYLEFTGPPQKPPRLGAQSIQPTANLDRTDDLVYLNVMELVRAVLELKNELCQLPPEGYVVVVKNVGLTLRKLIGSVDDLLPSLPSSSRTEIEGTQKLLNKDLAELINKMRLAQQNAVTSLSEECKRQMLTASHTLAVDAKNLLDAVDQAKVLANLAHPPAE
HePTP inhibitor: blocks human HePTP tyrosine phosphatase | P35236 | recombinant HePTP phosphatase activity, OD absorbance | inhibition, % at 20 µM | 110,000 tested, 0.64% active | AID 521; in the data active means inhibition above about 50%;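 further: plate controls were vehicle for no effect and reference inhibitor for full effect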
PLK1 kinase inh: inhibitors of human PLK1 kinase; inhibition, % at 10 µM; 97,000 tested, 0.53% active; recombinant PLK1 kinase, TR-FRET peptide phosphorylation; P53350;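 active means inhibition of 50% or more in the single-concentration screen; inactive means inhibition below 50%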;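 further: 0% = DMSO max control and 100% = H-89 dihydrochloride min control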
Plk1 PBD FP: blocks phosphopeptide binding to human Plk1 polo box domain. P53350. Plk1 PBD phosphopeptide binding, fluorescence polarization. inhibition, %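 (tested at about 20 µM)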. 97,000 tested, 0.13% active; in the data active means inhibition above about 34%, passing the limit was not always enough
AP ELISA ortho: alternative pathway complement inhibition, orthogonal assay; Human serum alternative complement pathway, LPS-coated ELISA, C3 deposition; tested in compound mixtures; inhibition, % at 5 µM; 62,000 tested, 0.08% active; AID 1235;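 active means inhibition above 30% in each of the two pooled mixtures holding the compound, so the lower value exceeds 30%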;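 further: 0% = serum in Mg-EGTA without compound and 100% = EDTA serum blank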
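Test system – human serum alternative complement pathway, C3 deposition on LPS-coated wells · Buffer or medium – diluted human serum in Mg2+-EGTA GVB++ · Compound dosing – 5 µM each compound, pools of ten, 50 µM per pool · Schedule – 1 h serum-compound exposure at 37 °C · Measured by – Anti-C3 ELISA, OD 450 nm · Read-out basis – percent inhibition of C3 deposition onto LPS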
HEK293 NFkB inh: inhibitors of the PMA/ionomycin-induced NF-kB reporter in HEK293 cells. HEK-293 NF-kB luciferase reporter, luminescence. AID 465. inhibition, % at 3 µM. 62,000 tested, 0.21% active;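 active means inhibition above the mean of all tested compounds plus 3 SD, cut at about 40% in these data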;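 further: 0% = stimulated DMSO wells and 100% = 10 µM reference inhibitor 5653914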
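System – HEK-293 cells with stable firefly luciferase reporter driven by four HIV NF-kB elements · Doses – one dose, 3 µM · Schedule – 1 h compound pre-incubation, 16 h PMA/ionomycin at 37 °C · Technique – luminescence from luciferase substrate reagent · Measure – percent inhibition normalized per plate to DMSO and reference-inhibitor controls · Replicates – tested once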
* hit, by the source's call; · = no result shown. Hits are enriched below; roughly 1.5% of the tested compounds scored in any of these assays.

SMILES	Pyk2 oligo antag	HePTP inhibitor	PLK1 kinase inh	Plk1 PBD FP	AP ELISA ortho	HEK293 NFkB inh
CCN1CCN(C(=O)Nc2cccc3ccccc23)CC1	-3.2*	2.4	-1.9	-10.7	23.1	·
Cc1cccc(OCCOc2ccc(/C=N/n3cnnc3)cc2)c1	·	-0.6	·	·	·	·
O=c1oc2ccccc2nc1/C=C(\O)c1cccs1	·	-4.3	·	·	·	·
CCOc1ccccc1/C=N/Nc1nnc(-c2ccccc2)c(=O)[nH]1	·	2.5	·	·	·	·
CCOc1ccc(-c2n[nH]c(C)c2Oc2ccc(OC)cc2)c(O)c1	-3.09*	-1.5	-2.5	4.2	-6.0	-1.9
O=C(O)c1ccc(NC(=O)c2cc(NC(=O)c3ccc(C(=O)O)cc3)cc(C(=O)Nc3ccc([N+](=O)[O-])cc3)c2)cc1	·	100.9*	·	·	·	·
CC1=C(C(=O)Nc2ccc(C)cc2)C(c2ccc(F)cc2)NC(=O)N1 (centres undefined)	·	-9.3	·	·	·	·
Cc1ccc(N2CC(C(=O)Nc3ccc(N(C)C)cc3)CC2=O)cc1 (centres undefined)	·	-5.7	·	·	·	·
c1ccc(CCn2nnnc2C(c2cccnc2)N2CCN(c3nc4ccccc4s3)CC2)cc1 (centres undefined)	-3.05*	3.2	4.5	-25.6	-9.6	9.7
Clc1cccc(Cl)c1Cn1c(-c2cccnc2Cl)nc2ccccc21	-2.23	·	-2.0	6.9	·	·
CN(C)c1ccc(-c2nn3c(-c4ccc(Cl)cc4)nnc3s2)cc1	1	7.0	·	·	·	·
C=CCn1c(SCC(=O)Nc2sccc2C(N)=O)nc2sc(CC)cc2c1=O	-3.45*	·	-4.7	10.7	·	·
C=CCn1c(=O)/c(=C/c2ccc(Cl)cc2)s/c1=C(/C#N)c1nnc2n1CCCCC2	-1.97	8.0	-3.8	-4.1	11.2	-3.7
O=C(O)c1ccccc1SC1CC(=O)N(C2CCCCC2)C1=O (centres undefined)	·	4.3	69.2*	-4.9	8.6	10.3
CC(=O)Nc1ccc2c(c1)C1C=CCC1C(C(=O)O)N2 (centres undefined)	·	80.5*	·	·	·	·
N#CC1=C(N)Oc2ccc3ccc(O)cc3c2C1c1cccnc1 (centres undefined)	-3.2*	·	-4.9	-9.8	·	·
Cc1cc(C)cc(N2CC(c3nc4ccccc4n3C)CC2=O)c1 (centres undefined)	·	3.2	57.5*	-1.4	17.8	3.8
O=C(Nc1ccccc1C(=O)Nc1ccc(Cl)cc1)c1ccco1	·	103.2*	·	·	·	·
COc1ccc(N2CCN(c3ncnc4c3[nH]c3ccccc34)CC2)cc1	-3.47*	·	-0.2	-11.3	·	·
COc1ccccc1/C=C1\SC(=S)N(Nc2nc(C)cc(C)n2)C1=O	-3.76*	-7.9	-10.8	-9.3	·	·
O=C(COC(=O)c1n[nH]c2ccccc12)NC(=O)NC1CCCC1	-1.55	·	-3.6	-9.6	·	·
CCN(CC)C(=O)CN(c1ccc(C)cc1)S(=O)(=O)c1ccc(F)cc1	·	4.2	·	·	·	·
NC(=O)c1ccsc1NC(=O)c1nc(-c2ccccc2)n(-c2ccccc2)n1	-4.36*	2.3	·	·	-10.6	-1.7
COC(=O)c1sc(NC(=O)c2sc3cc(C)ccc3c2Cl)c(C#N)c1C	·	102.7*	·	·	·	·
CN(c1cccc(NC(=O)c2ccc(Cl)c(S(=O)(=O)Nc3ccccc3)c2)c1)S(C)(=O)=O	-3.85*	·	-6.1	-16.6	·	·
SMILES	Pyk2 oligo antag	HePTP inhibitor	PLK1 kinase inh	Plk1 PBD FP	AP ELISA ortho	HEK293 NFkB inh
CC(=O)NC1=NC(=O)/C(=C/c2cc(C)n(-c3ccc(C(=O)O)cc3)c2C)S1	·	60.8*	·	·	·	·
O=C1NC(=S)N(c2cccc(Br)c2)C(=O)/C1=C/c1ccc(-c2ccc(C(=O)O)cc2)o1	·	69.4*	·	·	·	·
Cc1ccsc1C1C2=C(CCCC2=O)Nc2ncnn21 (centres undefined)	-0.65	-8.7	61.2*	-10.4	10.2	5.0
Cc1ccccc1NS(=O)(=O)c1cc(C(=O)Nc2cccc(N(C)S(C)(=O)=O)c2)ccc1C	-3.03*	·	-2.4	7.5	·	·
COc1ccc(N2C(=O)/C(=C\c3ccc(OC)cc3OC)N=C2c2ccccc2)cc1	·	-9.5	·	·	·	·
CCCc1cc(C(=O)NC2CCCC2)no1	·	6.6	1.0	-5.0	39.6*	-13.3
CN(C)C=Nc1ncc2c3ccccc3n(CCN(C)C)c2c1C#N	-1.17	0.1	45.4	0.8	12.6	24.6
CCn1c(SCC(=O)NCc2ccccc2)nnc1-c1c[nH]c2ccccc12	0.56	·	-9.4	2.8	·	·
COCCNC(=O)c1ccccc1NC(=O)c1ccc(Cl)c(S(=O)(=O)Nc2ccc(C)cc2C)c1	-3.24*	·	-10.5	-7.2	·	·
O=C(O)c1ccc2c(c1)C(=O)N(c1ccc(-c3nc4ccccc4c(=O)o3)cc1)C2=O	·	14.8	·	·	·	·
O=C1N/C(=N\N=C\c2ccccc2O)SC1Cc1ccc(Cl)cc1 (centres undefined)	·	7.0	·	·	·	·
C=CCn1c(-c2cccnc2Cl)nc2cc(Cl)c(Cl)cc21	-3.26*	·	-14.9	-10.9	·	·
O=[N+]([O-])c1ccc(O)c(/C=N/Nc2nnc3c(n2)[nH]c2ccccc23)c1	·	3.2	·	·	·	·
CCCCNS(=O)(=O)c1ccc2nc(SCC(=O)c3ccccc3OC)[nH]c2c1	-1.82	·	-5.3	33.3	·	·
CCOC(=O)c1c(C)n(-c2ccc(C)cc2)c2c(C(C(C)=O)C(=O)O)c(Br)c(O)c(O)c12 (centres undefined)	-0.99	·	-14.8	5.1	·	·
CC(=O)c1ccc(-c2nc3c4ccccc4ccn3c2C(C)=O)o1	0.43	8.3	1.8	36.0	-0.1	88.7*
COc1ccc(C(=O)Nc2cc(C(F)(F)F)cc(C(F)(F)F)c2)cc1OC	·	-5.2	·	·	·	·
O=[N+]([O-])c1cccnc1N1CCC(c2cc(-c3cccc(C(F)(F)F)c3)n[nH]2)CC1	-3.39*	·	-11.0	10.0	·	·
O=C(Nc1cccc(Cl)c1Cl)c1ccncc1	-0.23	3.5	53.8*	-31.0	13.6	·
O=C(Nc1ccc2oc(-c3ccc(F)cc3Cl)nc2c1)c1cc2ccccc2o1	·	-9.7	·	·	·	·
Cc1ccc(S(=O)(=O)N2CCOCC2)cc1NC(=O)c1cc2c(s1)CCC2	-0.29	·	-9.8	7.5	·	·
CCOc1ccccc1N1CCN(C(=O)c2cccc(F)c2)CC1	·	102.7*	·	·	·	·
COC(=O)/C=C1/N/C(=N/c2nc3ccccc3o2)NC1=O	·	1.3	·	·	·	·
O=C(Nc1ccc2c(c1)OCO2)c1cccc2c1C(=O)N(Cc1cccnc1)C2	-0.69	20.8	·	·	13.1	14.9
O=C(CN1C(=O)/C(=C/c2ccccc2Cl)SC1=S)Nc1ccc(C(=O)O)cc1	·	96.5*	·	·	·	·
Cc1cccc(NC(=O)CCN2CCOCC2)c1	0.16	3.4	-17.3	7.7	38.3*	-4.8
OCCCc1nc2n(n1)C(c1cccs1)C=C(c1ccc(Br)cc1)N2 (centres undefined)	·	·	-27.5	-148.9	·	·
CCOC(=O)N1CCN(c2ncnc3c2[nH]c2ccc(F)cc23)CC1	-3.03*	·	-0.4	14.9	·	·
O=C1Nc2c(Cl)cc(Cl)c3cccc1c23	·	7.1	·	·	·	·
